Reference: ChEMBL document CHEMBL1123791, “3'-substituted 2',3'-dideoxynucleoside analogues as potential anti-HIV (HTLV-III/LAV) agents” (J Med Chem, 1987)

Tests used:
[1] = test system: MT4; assay: Protection was determined by evaluation of cluster morphology and reclustering properties in […] MT-4 cells at 5 uM concentration.; format: functional, Homo sapiens
In short: (§1)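 MT4 cells infected with HIV (300 CCID50/well) were seeded at 2.5×10^5 cells/mL with compound at 125, 5, 0.2, 0.008 or 0.00032 µM and kept 5 days at 37 °C. Clusters were scored microscopically, dispersed by pipetting, and reclustering assessed after 4 h at 37 °C. Scoring: +++ >90% protection.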

[2] = test system: MT4; assay: Protection was determined by evaluation of cluster morphology and reclustering properties in […] MT-4 cells at 0.2 uM concentration; format: functional, Homo sapiens
[3] = test system: MT4; assay: Protection was determined by evaluation of cluster morphology and reclustering properties in mock infected MT-4 cells at 125 uM concentration; format: functional, Homo sapiens; details: in the assay text read “HIV infected” for “mock infected”; in short: as §1
[4] = test system: ATH-8 cell line; assay: Protection of ATH8 cells against the cytopathic effect of HIV.; format: functional; details: Homo sapiens, read-out: ED50 (the source's name)
[5] = test system: ATH-8 cell line; assay: Required dose to reduce viability of normal uninfected ATH8 cells.; format: functional; details: Homo sapiens, read-out: ID50 (the source's name)
[6] = test system: MT4; assay: Toxicity was determined by evaluation of cluster morphology and reclustering properties in mock infected MT-4 cells at 0.2 uM concentration; format: cell-based; details: human, mt4, 0.2 µM
[7] = test system: MT4; assay: Toxicity was determined by evaluation of cluster morphology and reclustering properties in mock infected MT-4 cells at 5 uM concentration; format: cell-based; details: human, mt4, 5 µM
In short: (§2)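 Mock-infected MT4 cells were seeded at 2.5×10^5 cells/mL with compound at 125–0.00032 µM and cultured 5 days at 37 °C. Cluster morphology was scored microscopically, then cells were dispersed by pipetting and reclustering read after 4 h. Scoring: ++ >90%, + 10–40%, − <10% toxicity.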

[8] = test system: MT4; assay: Toxicity was determined by evaluation of cluster morphology and reclustering properties in mock infected MT-4 cells at 125 uM concentration; Range is 10-40; format: cell-based; details: human, mt4, 125 µM; in short: as §2
[9] = test system: MT4; assay: Protection was determined by evaluation of cluster morphology and reclustering properties in mock infected MT-4 cells at 125 uM concentration; Range is 10-40; format: functional, Homo sapiens; details: in the assay text read “HIV infected” for “mock infected”; in short: as §1
[10] = test system: MT4; assay: Toxicity was determined by evaluation of cluster morphology and reclustering properties in mock infected MT-4 cells at 125 uM concentration; format: cell-based; details: human, mt4, 125 µM
[11] = Therapeutic index (Ratio = ID50/ED50).
[12] = test system: MT4; assay: Protection was determined by evaluation of cluster morphology and reclustering properties in […] MT-4 cells at 0.2 uM concentration; Range is 40-60; format: functional, Homo sapiens; in short: as §1
[13] = test system: MT4; assay: Protection was determined by evaluation of cluster morphology and reclustering properties in […] at 0.008 uM concentration.; format: functional, Homo sapiens
[14] = test system: MT4; assay: Protection was determined by evaluation of cluster morphology and reclustering properties in […] at 5 uM concentration; Range is 40-60; format: functional, Homo sapiens
[15] = test system: MT4; assay: Protection was determined by evaluation of cluster morphology and reclustering properties in […] MT-4 cells at 0.00032 uM concentration; format: functional, Homo sapiens; in short: as §1
[16] = test system: MT4; assay: Toxicity was determined by evaluation of cluster morphology and reclustering properties in mock infected MT-4 cells at 0.2 uM concentration; Range is 10-40; format: cell-based; details: human, mt4, 0.2 µM; in short: as §2
[17] = test system: MT4; assay: Protection was determined by evaluation of cluster morphology and reclustering properties in […] MT-4 cells at 0.008 uM concentration; Range is 10-40; format: functional, Homo sapiens; in short: as §1
[18] = test system: MT4; assay: Protection was determined by evaluation of cluster morphology and reclustering properties in […] MT-4 cells at 5 uM concentration; Range is 10-40; format: functional, Homo sapiens; in short: as §1
[19] = test system: MT4; assay: Toxicity was determined by evaluation of cluster morphology and reclustering properties in mock infected MT-4 cells at 0.00032 uM concentration; format: cell-based; details: human, mt4, 0.00032 µM; in short: as §2
[20] = test system: MT4; assay: Toxicity was determined by evaluation of cluster morphology and reclustering properties in mock infected MT-4 cells at 0.008 uM concentration; format: cell-based; details: human, mt4, 0.008 µM; in short: as §2

SMILES	Protection [1]	Protection [2]	Protection [3]	EC50 [4]	IC50 [5]	Toxicity [6]	Toxicity [7]	Toxicity [10]	selectivity ratio [11]	Protection [13]	Protection [18]	further results
Nc1ncnc2c1ncn2[C@H]1C[C@H](O)[C@@H](CO)O1 [DEOXYADENOSINE]	<10%	<10%	<10%	> 100 µM	> 100 µM	< 10%	< 10%					Toxicity [8]: 10%
Nc1ccn(C2CC3OCC3O2)c(=O)n1 (stereo unspecified)	<10%	<10%		400 µM	> 500 µM	< 10%	< 10%	< 10%	> 1.2			Protection [9]: 10%
Nc1ccn([C@H]2C=C[C@@H](CO)O2)c(=O)n1	>90%			0.3 µM	30 µM	< 10%	< 10%	> 90%	100	<10%		Protection [12]: 40%
Nc1ncnc2c1ncn2[C@H]1CC[C@@H](CO)O1		<10%	>90%	2.7 µM	> 500 µM	< 10%	< 10%	< 10%	> 148			Protection [14]: 40%
Cc1cn([C@H]2C=C[C@@H](CO)O2)c(=O)[nH]c1=O [STAVUDINE]		>90%		4.1 µM	110 µM		> 90%	> 90%	27			Protection [15]: <10%; Toxicity [16]: 10%; Protection [17]: 10%
Cc1cn([C@H]2C[C@H](SC#N)[C@@H](CO)O2)c(=O)[nH]c1=O		<10%		> 100 µM	> 100 µM	< 10%	< 10%	> 90%		<10%	10%	
Cc1cn(C2CC(SCCO)C(CO)O2)c(=O)[nH]c1=O (stereo unspecified)	<10%	<10%		> 100 µM	> 100 µM	< 10%	< 10%					Protection [9]: 10%; Toxicity [8]: 10%
CNc1nc(=O)n(C2CC(N=[N+]=[N-])C(CO)O2)cc1C (stereo unspecified)		<10%	>90%	> 100 µM	> 100 µM	< 10%	< 10%	< 10%			10%	
Cc1cn(C2CC(Br)C(CO)O2)c(=O)[nH]c1=O (stereo unspecified)		<10%		> 500 µM	180 µM	< 10%	< 10%	> 90%	< 0.4	<10%	10%	
CCc1cn([C@H]2C[C@H](N=[N+]=[N-])[C@@H](CO)O2)c(=O)[nH]c1=O		<10%		> 100 µM	> 100 µM	< 10%	< 10%	> 90%		<10%	10%	Protection [15]: <10%
Cc1cn([C@H]2C[C@H](OCC(=O)[O-])[C@@H](CO)O2)c(=O)[nH]c1=O.[Na+]	<10%	<10%	<10%	> 100 µM	> 100 µM	< 10%	< 10%	< 10%				
Cc1cn([C@H]2C[C@@H](OS(C)(=O)=O)[C@@H](CO)O2)c(=O)[nH]c1=O	<10%	<10%	>90%	> 100 µM	> 100 µM	< 10%	< 10%					Toxicity [8]: 10%
Nc1ncnc2c1ncn2[C@H]1C=C[C@@H](CO)O1	<10%	<10%	<10%	40 µM	52 µM	< 10%	< 10%	> 90%	1.3			Toxicity [19]: < 10%; Toxicity [20]: < 10%
Cc1cn([C@H]2C[C@H](N=[N+]=[N-])[C@@H](CO)O2)c(=O)[nH]c1=O (stereo in doubt; 9k) [ZIDOVUDINE]	<10%	<10%	<10%			< 10%						Toxicity ([10]; 125 µM): < 10%; Toxicity ([7]; 5 µM): < 10%
CCc1cn(C2CC(F)C(CO)O2)c(=O)[nH]c1=O (stereo unspecified)	<10%	<10%		> 500 µM	> 500 µM	< 10%	< 10%	< 10%				Protection [9]: 10%
Nc1ccn(C2CC(F)C(CO)O2)c(=O)n1 (stereo unspecified)				8 µM	> 250 µM		> 90%	> 90%	> 31	<10%		Toxicity [19]: < 10%; Toxicity [20]: < 10%; Protection [12]: 40%; Protection [15]: <10%; Toxicity [16]: 10%
Nc1ccn([C@H]2CC[C@@H](CO)O2)c(=O)n1 [ZALCITABINE]	>90%			0.2 µM	35 µM	< 10%	< 10%	> 90%	175	<10%		Protection [12]: 40%
Cc1cn(C2CC(Cl)C(CO)O2)c(=O)[nH]c1=O (stereo unspecified)		<10%		> 500 µM	> 500 µM	< 10%	< 10%	> 90%		<10%	10%	
O=c1ccn(C2CCC(CO)O2)c(=O)[nH]1 (stereo unspecified)	<10%	<10%	>90%	> 500 µM	> 500 µM	< 10%	< 10%	< 10%				
CCc1cn(C2CCC(CO)O2)c(=O)[nH]c1=O (stereo unspecified)	<10%	<10%	<10%			< 10%	< 10%	< 10%		<10%		Toxicity [20]: < 10%
O=c1ccn([C@H]2C=C[C@@H](CO)O2)c(=O)[nH]1	<10%	<10%		> 100 µM	107 µM	< 10%	< 10%	> 90%	< 1.1	<10%		
Cc1cn([C@H]2C[C@H](I)[C@@H](CO)O2)c(=O)[nH]c1=O	<10%	<10%		> 500 µM	> 500 µM	< 10%	< 10%	> 90%		<10%		
CCSC1CC(n2cc(C)c(=O)[nH]c2=O)OC1CO (stereo unspecified)		<10%		> 100 µM	100 µM	< 10%	< 10%	> 90%	< 1	<10%	10%	
Nc1ncnc2c1ncn2[C@H]1C[C@H](F)[C@@H](CO)O1						< 10%	< 10%	< 10%				
CCO[C@H]1C[C@H](n2cc(C)c(=O)[nH]c2=O)O[C@@H]1CO		<10%		> 100 µM	> 100 µM	< 10%	< 10%	> 90%		<10%	10%	
Cc1cn([C@H]2C[C@H](OS(C)(=O)=O)[C@@H](CO)O2)c(=O)[nH]c1=O		<10%	>90%	> 100 µM	> 100 µM	< 10%	< 10%	< 10%			10%	
